Results from ChEMBL document CHEMBL1139499, “Nucleotides and pronucleotides of 2,2-bis(hydroxymethyl)methylenecyclopropane analogues of purine nucleosides: synthesis and antiviral activity” (J Med Chem, 2005).

Assays:
Hepatitis B virus = assay: Effective concentration required to inhibit hepatitis B virus replication in 2.2.15 cells in DNA hybridization assay; type: functional, organism-based; settings: HepG2 2.2.15
How it was run: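 HBV assayed in 2.2.15 cells by DNA hybridization. CC50 values are those from the EBV/H-1 cytotoxicity determination, run in CEM cells. Single experiments unless specified otherwise.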

Human alphaherpesvirus 1 [1] = assay: Effective concentration required to inhibit herpes simplex virus 1 in HFF cells in cytopathic effect (CPE) assay; type: functional, organism-based; settings: Human alphaherpesvirus 1, HFF
How it was run: (§1)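 HSV-1 and HSV-2 assayed in HFF cells by cytopathic effect (CPE) inhibition and by plaque reduction. Cytotoxicity measured in HFF cells. Single experiments unless specified otherwise.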

Human betaherpesvirus 5 [2] = assay: Effective concentration for antiviral activity against AD169 strain of human cytomegalovirus in plaque reduction assay; type: functional, organism-based
How it was run: (§2)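 Human CMV (Towne and AD169 strains) grown in HFF cell culture; antiviral effect read by plaque reduction or by cytopathic effect (CPE) inhibition. Cytotoxicity measured in HFF cells. Single experiments unless specified otherwise.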

Human alphaherpesvirus 1 [3] = assay: Effective concentration required to inhibit herpes simplex virus 1 in BSC-1 cells in ELISA; type: functional, organism-based; settings: Human alphaherpesvirus 1, BSC-1
How it was run: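 HSV-1 assayed in BSC-1 cells with ELISA read-out; cytotoxicity in these assays determined in KB cells. Single experiments unless specified otherwise.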

[4] = Effective concentration required to inhibit varicella zoster virus replication in HFF cells; type: functional, cell-based; settings: Human alphaherpesvirus 3, HFF
How it was run: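 VZV assayed in HFF cells by cytopathic effect (CPE) inhibition or by plaque reduction. Single experiments unless specified otherwise.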

Human alphaherpesvirus 1 [5] = assay: Effective concentration required to inhibit herpes simplex virus 1 in vero cells in plaque reduction assay; type: functional, organism-based; settings: Human alphaherpesvirus 1, Vero
How it was run: (§3)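 HSV-1 and HSV-2 assayed in Vero cells by plaque reduction. Single experiments unless specified otherwise.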

HFF [6] = assay: Cytotoxic concentration against towne strain of human cytomegalovirus infected HFF cells of human (visual cytotoxicity); type: functional; how it was run: as §2
Daudi = assay: Cytotoxic concentration to inhibit replication in daudi cells; type: functional; settings: Homo sapiens
Human betaherpesvirus 5 [7] = assay: Effective concentration for antiviral activity against towne strain of human cytomegalovirus in plaque reduction assay; type: functional, organism-based; how it was run: as §2
KB (Homo sapiens) = assay: Cytotoxic concentration required to inhibit KB cells
[8] = Cytotoxic concentration to inhibit replication in H-1 cells (in CEM cells); type: functional; settings: Homo sapiens, CCRF-CEM
How it was run: (§4)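 EBV assayed in H-1 cells by DNA hybridization. Cytotoxicity determined separately in CEM cells. Single experiments unless specified otherwise.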

MEF = assay: Cytotoxic concentration against murine cytomegalovirus infected MEF cells; type: functional; settings: Mus musculus
Human alphaherpesvirus 2 [9] = assay: Effective concentration required to inhibit herpes simplex virus 2 in vero cells in plaque reduction assay; type: functional, organism-based; settings: Human alphaherpesvirus 2, Vero; how it was run: as §3
Human alphaherpesvirus 2 [10] = assay: Effective concentration required to inhibit herpes simplex virus 2 in HFF cells in cytopathic effect (CPE) assay; type: functional, organism-based; settings: Human alphaherpesvirus 2, HFF; how it was run: as §1
Human gammaherpesvirus 4 [11] = assay: Effective concentration required to inhibit Epstein-barr virus replication in H-1 cells in DNA hybridization assay; type: functional, organism-based; settings: human gammaherpesvirus 4, H-1; how it was run: as §4
HFF [12] = assay: Cytotoxic concentration against AD169 strain of human cytomegalovirus infected HFF cells of human (by neutral red uptake); type: functional
HFF [13] = assay: Cytotoxic concentration against town strain of human cytomegalovirus infected HFF cells of human (visual cytotoxicity); type: functional; how it was run: as §2
HFF [14] = assay: Cytotoxic concentration against AD169 strain of human cytomegalovirus infected HFF cells of human (by cytopathic effect inhibition assay); type: functional; how it was run: as §2
Human gammaherpesvirus 4 [15] = assay: Effective concentration required to inhibit Epstein-barr virus replication in daudi cells in viral capsid immunofluorescence ELISA; type: functional, organism-based; settings: human gammaherpesvirus 4, Daudi
HFF [16] = assay: Cytotoxic concentration to inhibit herpes simplex virus 1 infected HFF cells; type: functional; settings: Homo sapiens; how it was run: as §1
HFF [17] = assay: Cytotoxic concentration to inhibit herpes simplex virus 2 infected HFF cells; type: functional; settings: Homo sapiens; how it was run: as §1
HFF [18] = assay: Cytotoxic concentration to inhibit Herpes simplex virus 2 infected HFF cells; type: functional; settings: Homo sapiens; how it was run: as §1
HFF [19] = assay: Cytotoxic concentration to inhibit Herpes simplex virus 1 infected HFF cells; type: functional; settings: Homo sapiens; how it was run: as §1
Homo sapiens = organism: Homo sapiens; assay: Cytotoxic concentration to inhibit replication in 2.2.15 cells; type: functional; settings: HepG2 2.2.15

Compound | EC50 (Hepatitis B virus) [µM] | EC50 (Human alphaherpesvirus 1 [1]) [µM] | EC50 (Human betaherpesvirus 5 [2]) [µM] | EC50 (Human alphaherpesvirus 1 [3]) [µM] | EC50 [4] [µM] | EC50 (Human alphaherpesvirus 1 [5]) [µM] | CC50 (HFF [6]) [µM] | CC50 (Daudi) [µM] | EC50 (Human betaherpesvirus 5 [7]) [µM] | CC50 (KB (Homo sapiens)) [µM] | CC50 [8] [µM] | CC50 (MEF) [µM] | EC50 (Human alphaherpesvirus 2 [9]) [µM] | EC50 (Human alphaherpesvirus 2 [10]) [µM] | EC50 (Human gammaherpesvirus 4 [11]) [µM] | CC50 (HFF [12]) [µM] | CC50 (HFF [14]) [µM] | EC50 (Human gammaherpesvirus 4 [15]) [µM] | also measured
Nc1ncnc2c1ncn2/C=C1/CC1(CO)CO | > 10 | > 404 | 11.7 | 50 | > 404 | > 50 | > 100 | > 202 | 2.4 | > 100 | > 50 | > 404 | > 50 | > 404 | > 20 | > 404 |  |  | 
Nc1nc(O)c2ncn(/C=C3\CC3(CO)COP(=O)(O)O)c2n1 (configuration not stated) | > 20 | > 291 | > 291 | > 100 | > 291 | > 50 |  | > 146 | > 100 | > 100 | > 100 |  | > 50 | > 291 | > 20 |  | > 291 | > 146 | CC50 (HFF [13]): > 100 µM
COC(=O)C(C)NP(=O)(OCC1(CO)C/C1=C\n1cnc2c(O)nc(N)nc21)Oc1ccccc1 (configuration not stated) | > 10 | > 198 | > 198 | 70 | > 198 | > 50 | > 100 | > 198 | > 100 | > 100 | > 100 |  | > 50 | > 198 | > 20 |  | > 198 | > 99 | 
Nc1nc(O)c2ncn(/C=C3/CC3(CO)COP(=O)(O)O)c2n1 (configuration not stated) | 15 | 9.9 | 1.1 | > 100 | > 291 | 50 | 100 | > 146 | 0.25 | > 100 | 62 | 175 | > 50 | 23.3 | 2.3 | > 291 |  | > 146 | CC50 (HFF [16]): > 291 µM; CC50 (HFF [17]): > 291 µM
COC(=O)C(C)NP(=O)(OCC1(CO)C/C1=C/n1cnc2c(N)ncnc21)Oc1ccccc1 (configuration not stated) | 12.8 | 21.1 | 18.4 | 55 | > 41 | > 40 | 32 | > 102 | 3 | 3.5 | 3.8 |  | > 40 | 22.1 | 3 | 200 |  | > 102 | CC50 (HFF [18]): 200 µM; CC50 (HFF [19]): 200 µM
Nc1ccn([C@@H]2CS[C@H](CO)O2)c(=O)n1 [LAMIVUDINE] | 0.05 |  |  |  |  |  |  |  |  |  |  |  |  |  |  |  |  |  | CC50 (Homo sapiens): > 100 µM
